Test results taken from ChEMBL document CHEMBL1146019, “Structure-based design of novel HIV-1 protease inhibitors to combat drug resistance” (J Med Chem, 2006).

Columns and labels:
[1] = system: Human immunodeficiency virus 1; assay: Antiviral activity against HIV1 LAI isolate in human MT2 cells; assay type: functional, organism-based; conditions: Human immunodeficiency virus 1, MT2
Summary of the method: (§1)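 MT-2 cells (2 × 10⁴/mL) were infected with 100 TCID₅₀ of virus and incubated with various drug concentrations at 37 °C for 7 days. MTT was then added for 2 h at 37 °C, formazan was dissolved in acidified 2-propanol with 4% Triton X-100, and optical density was read. Assays were run in duplicate or triplicate.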

[2] = system: Human immunodeficiency virus 1; assay: Antiviral activity against HIV1 LAI isolate in human PHA-PBMC cells; assay type: functional, organism-based; conditions: Human immunodeficiency virus 1, PBMC
Summary of the method: (§2)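 PHA-activated PBMC (1 × 10⁶/mL) were exposed to 50 TCID₅₀ of each isolate and cultured with or without drug in 10-fold serial dilutions. On day 7, supernatant p24 Gag was measured by chemiluminescent enzyme immunoassay. IC₅₀ was the concentration suppressing p24 production by 50% relative to drug-free control cultures. Assays were run in triplicate.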

[3] = system: Human immunodeficiency virus 1; assay: Antiviral activity against HIV1 BA-L isolate in human PHA-PBMC cells; assay type: functional, organism-based; conditions: Human immunodeficiency virus 1, PBMC; summary of the method: as §2
[4] = system: Human immunodeficiency virus 2; assay: Antiviral activity against HIV2 EHO isolate in human MT2 cells; assay type: functional, organism-based; conditions: Human immunodeficiency virus 2, MT2; summary of the method: as §1
[5] = system: Human immunodeficiency virus 1; assay: Antiviral activity against multi drug-resistant HIV1 ET variant in human PHA-PBMC cells; assay type: functional, organism-based; conditions: Human immunodeficiency virus 1, PBMC
Summary of the method: (§3)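 PHA-activated peripheral blood mononuclear cells (1 × 10⁶/mL) infected with 50 TCID₅₀ of each isolate and cultured with or without drug in 10-fold serial dilutions. On day 7, p24 Gag protein in the supernatant was measured by automated chemiluminescent enzyme immunoassay. IC₅₀ was the concentration suppressing p24 production by 50% relative to drug-free control cultures. Assays were run in triplicate.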

[6] = system: Human immunodeficiency virus 1; assay: Antiviral activity against multi drug-resistant HIV1 B variant in human PHA-PBMC cells; assay type: functional, organism-based; conditions: Human immunodeficiency virus 1, PBMC; summary of the method: as §3
[7] = system: Human immunodeficiency virus 1; assay: Antiviral activity against multi drug-resistant HIV1 C variant in human PHA-PBMC cells; assay type: functional, organism-based; conditions: Human immunodeficiency virus 1, PBMC; summary of the method: as §3
[8] = system: Human immunodeficiency virus 1; assay: Antiviral activity against multi drug-resistant HIV1 G variant in human PHA-PBMC cells; assay type: functional, organism-based; conditions: Human immunodeficiency virus 1, PBMC; summary of the method: as §3
[9] = system: Human immunodeficiency virus 1; assay: Antiviral activity against multi drug-resistant HIV1 TM variant in human PHA-PBMC cells; assay type: functional, organism-based; conditions: Human immunodeficiency virus 1, PBMC; summary of the method: as §3
[10] = system: Human immunodeficiency virus 1; assay: Antiviral activity against multi drug-resistant HIV1 EV variant in human PHA-PBMC cells; assay type: functional, organism-based; conditions: Human immunodeficiency virus 1, PBMC; summary of the method: as §3
[11] = system: Human immunodeficiency virus 1; assay: Antiviral activity against multi drug-resistant HIV1 ES variant in human PHA-PBMC cells; assay type: functional, organism-based; conditions: Human immunodeficiency virus 1, PBMC; summary of the method: as §3
[12] = system: Human immunodeficiency virus 1; assay: Antiviral activity against multi drug-resistant HIV1 K variant in human PHA-PBMC cells; assay type: functional, organism-based; conditions: Human immunodeficiency virus 1, PBMC; summary of the method: as §3
[13] = target: Human immunodeficiency virus type 1 protease (Human immunodeficiency virus 1, UniProt Q72874); assay: Inhibition of HIV1 protease
MT2 = assay: Cytotoxicity against human MT2 cells; assay type: functional
PBMC = assay: Cytotoxicity against human PHA-PBMC cells; assay type: functional

Ki [13]	SMILES	IC50 [1]	IC50 [2]	IC50 [3]	IC50 [4]	IC50 [5]	IC50 [6]	IC50 [7]	IC50 [8]	IC50 [9]	IC50 [10]	IC50 [11]	IC50 [12]	CC50 (MT2)	CC50 (PBMC)
	CC(C)(C)NC(=O)[C@@H]1CN(Cc2cccnc2)CCN1C[C@@H](O)C[C@@H](Cc1ccccc1)C(=O)N[C@H]1c2ccccc2C[C@H]1O	26 nM	32 nM	24 nM	13 nM	30 nM	> 1000 nM	500 nM	500 nM	> 1000 nM	> 1000 nM	> 1000 nM	260 nM		
	Cc1c(O)cccc1C(=O)N[C@@H](CSc1ccccc1)[C@H](O)CN1C[C@H]2CCCC[C@H]2C[C@H]1C(=O)NC(C)(C)C	10 nM	14 nM	7 nM	20 nM	32 nM	> 1000 nM	310 nM	170 nM	> 1000 nM	> 1000 nM	> 1000 nM	> 1000 nM		
	CC(C)c1nc(CN(C)C(=O)N[C@H](C(=O)N[C@@H](Cc2ccccc2)C[C@H](O)[C@H](Cc2ccccc2)NC(=O)OCc2cncs2)C(C)C)cs1 [RITONAVIR]	34 nM	43 nM	36 nM	290 nM	15 nM	> 1000 nM	> 1000 nM	> 1000 nM	> 1000 nM	> 1000 nM	> 1000 nM	57 nM		
0.14 nM	CC(C)CN(CC(O)C(Cc1ccccc1)NC(=O)O[C@@H]1C[C@@H]2CCO[C@@H]2C1)S(=O)(=O)c1ccc(N)cc1 (some centres not stated)	8 nM													
	CC(C)CN(C[C@@H](O)[C@H](Cc1ccccc1)NC(=O)O[C@H]1CO[C@H]2OCC[C@H]21)S(=O)(=O)c1ccc(N)cc1						10.2 nM	3.5 nM	3.7 nM	3.5 nM			3 nM		
	CC(C)CN(C[C@@H](O)[C@H](Cc1ccccc1)NC(=O)O[C@H]1CCOC1)S(=O)(=O)c1ccc(N)cc1	24 nM	34 nM	29 nM	440 nM	23 nM	290 nM	300 nM	310 nM	220 nM	> 1000 nM	> 1000 nM	68 nM		
5.3 nM	CC(C)CN(CC(O)C(Cc1ccccc1)NC(=O)O[C@H]1C[C@H]2CCC[C@H]2C1)S(=O)(=O)c1ccc(CO)cc1 (some centres not stated)	> 1000 nM													
	CC(C)CN(CC(O)C(Cc1ccccc1)NC(=O)O[C@@H]1C[C@@H]2CCO[C@@H]2C1)S(=O)(=O)c1ccc(CO)cc1 (some centres not stated)	1.8 nM	1.8 nM	2 nM	21 nM	3 nM	15 nM	5 nM	20 nM	4 nM	52 nM	31 nM	3 nM	> 100000 nM	> 100000 nM
	CC(C)(C)NC(=O)[C@@H]1C[C@@H]2CCCC[C@@H]2CN1C[C@@H](O)[C@H](Cc1ccccc1)NC(=O)[C@H](CC(N)=O)NC(=O)c1ccc2ccccc2n1	24 nM	14 nM	18 nM	1.9 nM	17 nM		100 nM	59 nM	250 nM	> 1000 nM	> 1000 nM	20 nM		
